We go through one compound from ChEMBL document CHEMBL4396943, “The tetrahydroxanthone-dimer phomoxanthone A is a strong inducer of apoptosis in cisplatin-resistant solid cancer cells” (Bioorg Med Chem, 2019).

Assay [1] concerns A2780cisR. Description: Induction of apoptosis in human A2780cisR cells assessed as depolarization of mitochondrial membrane potential at 1 uM incubated for 2 hrs by TMRE staining based flow cytometry. It counts as functional. A digest of the protocol: (§1)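 Cells seeded overnight; complete medium swapped for FBS-free medium just before treatment to avoid TMRE ester cleavage. Exposure to PXA for 1 h, 2 h or 24 h. TMRE staining 20 min, cells collected by trypsinisation, ΔΨm read by flow cytometry. Medium served as negative control, 20 µM CCCP as positive control. Mean ± SEM reported.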
Background: A flow cytometer gives signals particle by particle.

In assay [2] the test system is A2780cisR. Description: Induction of apoptosis in human A2780cisR cells assessed as nuclear condensation by measuring reduced size and increased intensity of nuclei at 10 uM incubated for 24 hrs by hoechst 33342 staining based fluorescence microscopy. It counts as functional, cell-based.
The test system of assay [3] is A2780. The experiment in a line: Induction of apoptosis in human A2780 cells assessed as depolarization of mitochondrial membrane potential at 1 uM incubated for 1 hr by TMRE staining based flow cytometry. It counts as functional. A digest of the protocol: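 Cells seeded overnight; medium switched to FBS-free just before treatment to avoid TMRE ester cleavage. Exposure 1 h, 2 h or 24 h, then TMRE staining for 20 min. Cells trypsinized, centrifuged at 4 °C and read by flow cytometry. Medium as negative control, 20 µM CCCP as positive control. […]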

Assay [4] relates to A2780cisR. Description: Induction of apoptosis in human A2780cisR cells assessed as increase in intracellular calcium level at 10 to 30 uM incubated for 30 mins in presence of 1 mM extracellular calcium by fluorimetry. It counts as functional, cell-based. A digest of the protocol: (§2)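 Cells seeded in 96-well plates overnight, washed twice with Krebs-HEPES buffer, loaded 1 h at 37 °C in the dark with Oregon Green BAPTA-1 AM (final 3 µM) and Pluronic F-127. Buffer replaced, PXA added, fluorescence at 544 nm recorded for 30 min, with or without 1 mM extracellular Ca2+. Three experiments, mean ± SEM.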

In assay [5] the test system is K562. Description: Potency index, ratio of cisplatin IC50 to compound IC50 for antiproliferative activity in human K562 cells assessed as reduction in cell viability incubated for 72 hrs by MTT assay. It counts as functional. A digest of the protocol:
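Cells seeded in 96-well plates overnight, exposed 72 h to increasing concentrations. MTT (5 mg/ml) added for 15 min, formazan dissolved in DMSO, absorbance read at 544 nm with 690 nm background subtracted. IC50 is the concentration reducing signal by 50%. Three independent experiments in triplicate. CisR sublines made by weekly intermittent cisplatin exposure for 24–30 weeks.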

For assay [6], the system named is J82. Description: Cell cycle arrest in cisplatin resistant human J82 cells assessed as accumulation at G1 phase at 10 uM incubated for 24 hrs by propidium iodide staining based flow cytometry (reference value: 78.1%). It counts as functional. A digest of the protocol: (§3)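 After 24 h exposure, cells washed in ice-cold PBS. About 2 million cells fixed in cold 70% ethanol at −20 °C for at least 24 h. Stained with 0.1% Triton X-100, 200 µg/ml RNase A and 20 µg/ml propidium iodide in PBS, 15 min at 37 °C in the dark. DNA content read by flow cytometry with doublet discrimination. Medium as untreated control, paclitaxel as G2/M control. Three independent experiments.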

The subject of assay [7] is A2780cisR. Description: Cell cycle arrest in human A2780cisR cells assessed as accumulation at G1 phase at 5 uM incubated for 24 hrs by propidium iodide staining based flow cytometry (reference value: 68.7%). It counts as functional. A digest of the protocol:
as §3

Assay [8] concerns MDA-MB-231. The experiment in a line: Antiproliferative activity against human MDA-MB-231 cells assessed as reduction in cell viability incubated for 72 hrs by MTT assay. The settings on record: MDA-MB-231, 72 h. It counts as functional, cell-based. A digest of the protocol:
(§4)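 Cells seeded overnight in 96-well plates, then exposed to increasing concentrations (compound dissolved in DMSO, diluted in medium) for the stated time. MTT (5 mg/ml in PBS) added for 15 min, formazan dissolved in DMSO, absorbance read at 544 nm minus 690 nm background. IC50 = concentration giving 50% signal decrease. At least three independent experiments in triplicate.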

Assay [9] concerns A2780cisR. Description: Induction of apoptosis in human A2780cisR cells assessed as depolarization of mitochondrial membrane potential incubated for 1 hr by TMRE staining based flow cytometry. It counts as functional, cell-based. A digest of the protocol: as §1
The subject of assay [10] is J82. Description: Induction of apoptosis in human J82 cells assessed as depolarization of mitochondrial membrane potential incubated for 1 hr by TMRE staining based flow cytometry. It counts as functional, cell-based. A digest of the protocol:
as §1

In assay [11] the test system is A2780cisR. The experiment in a line: Induction of apoptosis in human A2780cisR cells assessed as increase in caspase 3 cleavage at 5 uM incubated for 24 hrs by proteome profiler analysis. It counts as functional, cell-based. A digest of the protocol: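 A2780 and A2780CisR cells treated 24 h with 5 µM PXA; apoptosis-related proteins profiled with a human apoptosis antibody array following kit instructions.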

Assay [12] deals with A2780. The experiment in a line: Induction of apoptosis in human A2780 cells assessed as accumulation in subG1 phase at 1 uM incubated for 24 hrs by propidium iodide staining based flow cytometry (reference value: 10%). It counts as functional. A digest of the protocol: (§5)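 Cells plated in 24-well plates (about 100,000/well) for one day, then treated 24 h. Where used, caspase inhibitor Q-VD-OPh (20 µM) was added 1 h before. Cells lysed in hypotonic buffer (0.1% sodium citrate, 0.1% Triton X-100, 100 µg/ml propidium iodide) overnight at 4 °C in the dark. Sub-G1 fraction read by flow cytometry. Medium control, cisplatin positive control.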

Assay [13] relates to A2780cisR. The experiment in a line: Induction of apoptosis in human A2780cisR cells assessed as increase in intracellular calcium level at 1 to 30 uM incubated for 30 mins by fluorimetry. It counts as functional, cell-based. A digest of the protocol: as §2
Assay [14] concerns J82. The experiment in a line: Antiproliferative activity against human J82 cells assessed as reduction in cell viability incubated for 72 hrs by MTT assay. It counts as functional, cell-based. The following applies: J82, 72 h. A digest of the protocol: as §4
Background: Tetrazolium assays rely on reduction of a dye to a coloured formazan, in cell work by metabolically active cells.

The subject of assay [15] is J82. Description: Cell cycle arrest in human J82 cells assessed as accumulation at G1 phase at 10 uM incubated for 24 hrs by propidium iodide staining based flow cytometry (reference value: 69.6%). It counts as functional. A digest of the protocol:
as §3

In assay [16] the test system is A2780. Description: Cell cycle arrest in human A2780 cells assessed as accumulation at G1 phase at 5 uM incubated for 24 hrs by propidium iodide staining based flow cytometry (reference value: 61.8%). It counts as functional. A digest of the protocol: as §3
Assay [17] relates to J82. Description: Induction of apoptosis in human J82 cells assessed as accumulation in subG1 phase at 5 uM incubated for 24 hrs by propidium iodide staining based flow cytometry relative to control. It counts as functional. A digest of the protocol: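 About 100,000 cells/well plated; after one day, treated 24 h. Cells lysed in hypotonic buffer (0.1% sodium citrate, 0.1% Triton X-100, 100 µg/ml propidium iodide) and kept overnight at 4 °C in the dark. Sub-G1 fraction measured by flow cytometry. Medium as control, cisplatin as positive control.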

Assay [18] has as its system A2780. The experiment in a line: Induction of apoptosis in human A2780 cells assessed as plasma membrane damage at 1 to 10 uM incubated for 24 hrs by propidium iodide staining based flow cytometry. It counts as functional, cell-based. A digest of the protocol: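 Cells exposed to PXA for 24 h, trypsinised, pelleted at 4 °C, stained with 100 µg/ml propidium iodide, diluted in sheath fluid and read by flow cytometry. Positive control was 0.2% Triton X-100 (20 min). Three experiments, mean ± SEM.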

In assay [19] the test system is A2780cisR. The experiment in a line: Induction of apoptosis in human A2780cisR cells assessed as increase in activation of caspase 3/7 at 10 uM incubated for 24 hrs by hoechst 33342 staining based fluorescence microscopy (reference value: 0.8%). It counts as functional.
For assay [20], the system named is A2780. Description: Induction of apoptosis in human A2780 cells assessed as accumulation in subG1 phase incubated for 24 hrs by propidium iodide staining based flow cytometry. It counts as functional, cell-based. A digest of the protocol: as §5

Active and inactive are the calls of the source. The calls are words filed in the database; no cut-off is given here.

In the case of `CC(=O)OC[C@]12Oc3c(-c4ccc(O)c5c4O[C@@]4(COC(C)=O)C(=C(O)C[C@@H](C)[C@H]4OC(C)=O)C5=O)ccc(O)c3C(=O)C1=C(O)C[C@@H](C)[C@H]2OC(C)=O` [PHOMOXANTHONE A], the Activity in assay [1] was 50%; in assay [3], 73%; in assay [6], 81.2%; in assay [7] it was 83.3%; in assay [9] it was “Dose-dependent effect”; in [10], “Dose-dependent effect”. Further, the Activity is 42% in assay [12]; 70.9% in assay [15]; 75.9% in [16]; 53% in assay [17]; 71% in assay [19]; “Dose-dependent effect” in assay [20]. The result in assay [2], in [4], in assay [11] and in assay [13] was Active. In [5], the “Ratio IC50” value was determined as 5. Further, the half-inhibitory concentration (IC50) (usually the concentration needed to halve the response being measured) in [8] was 3.7 µM; in [9], 1.25 µM; in assay [10] (J82, 1 h), 3.75 µM; in assay [14] it was 3.23 µM. The result in assay [18] was inactive.
